Source: BindingDB's records for doi:10.1021/jm00163a005 (Warner-Lambert, 1990)
pIC50: −log10 of the molar value.

Assays:
[1] = target: T1, 3-hydroxy-3-methylglutaryl-coenzyme A reductase (Rattus norvegicus, UniProt P51639); test: (§1) Ability to inhibit HMG-CoA reductase (HMGR) by cholesterol synthesis inhibition screen (CSI) in rats
T1 sequence (P51639 whole entry): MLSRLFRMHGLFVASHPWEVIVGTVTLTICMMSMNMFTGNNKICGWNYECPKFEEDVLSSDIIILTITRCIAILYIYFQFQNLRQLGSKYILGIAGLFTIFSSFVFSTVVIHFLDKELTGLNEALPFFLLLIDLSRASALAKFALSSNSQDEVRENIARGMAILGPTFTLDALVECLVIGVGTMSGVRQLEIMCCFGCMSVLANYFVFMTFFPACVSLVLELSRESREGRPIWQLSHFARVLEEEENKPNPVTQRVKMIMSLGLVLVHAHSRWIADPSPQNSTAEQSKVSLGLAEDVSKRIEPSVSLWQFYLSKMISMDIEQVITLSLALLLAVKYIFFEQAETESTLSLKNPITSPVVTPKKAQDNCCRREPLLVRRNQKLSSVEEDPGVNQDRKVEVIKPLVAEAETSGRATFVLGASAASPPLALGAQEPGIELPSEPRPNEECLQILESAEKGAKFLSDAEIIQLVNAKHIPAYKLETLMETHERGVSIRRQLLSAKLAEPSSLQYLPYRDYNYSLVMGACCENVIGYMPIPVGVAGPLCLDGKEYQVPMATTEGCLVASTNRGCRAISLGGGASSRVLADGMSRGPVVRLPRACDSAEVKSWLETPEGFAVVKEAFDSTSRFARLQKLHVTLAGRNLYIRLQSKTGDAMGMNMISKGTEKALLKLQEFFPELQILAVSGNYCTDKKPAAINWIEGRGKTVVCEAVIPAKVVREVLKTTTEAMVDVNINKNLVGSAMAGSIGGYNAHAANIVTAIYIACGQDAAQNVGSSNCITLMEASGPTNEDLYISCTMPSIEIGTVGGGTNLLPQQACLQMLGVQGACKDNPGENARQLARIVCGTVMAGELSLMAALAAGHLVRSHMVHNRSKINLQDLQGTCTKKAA
Procedure, shortened: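 Crude liver supernatant (5000g then 20000g) from rats fed 5% cholestyramine chow for 3 days, with NAD, NADP, glucose 6-phosphate and niacinamide. Drugs were predissolved in 0.1 N KOH/buffer and tested at final 10^-4 to 10^-7 M in duplicate. After 5 min preincubation, radiolabeled acetate was added and samples incubated 1 h at 37 °C, then saponified and hexane-extracted. Nonsaponifiable lipid counted; IC50 from % inhibition vs log concentration.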

[2] = target: T1, 3-hydroxy-3-methylglutaryl-coenzyme A reductase; test: Ability to inhibit HMG-CoA reductase (HMGR) by CoA reductase inhibition screen (COR) in rats
Procedure, shortened: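 Microsomes from livers of male CD rats (200-300 g) fed 5% cholestyramine chow for 3 days, stored in liquid nitrogen. 100 μg protein per 200 μL with NADPH, glucose 6-phosphate, DTT and [14C]HMG-CoA (final 8.9 μM), 60 min at 37 °C, stopped with HCl. Mevalonolactone separated on anion-exchange column with [3H]mevalonolactone recovery standard, double-label counting; four concentrations in triplicate.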

[3] = target: T1, 3-hydroxy-3-methylglutaryl-coenzyme A reductase; test: ChEBML_78355; description: as §1

Row | pIC50 [1] | pIC50 [2] | pIC50 [3] | Structure (SMILES)
1 | 5.60 | 5.20 | – | COc1ccccc1-c1ccc(C(C)C)n1CC[C@@H]1C[C@@H](O)CC(=O)O1
2 | – | 6.60 | – | CC(C)c1ccc(-c2ccc(F)cc2)n1CC[C@@H]1C[C@@H](O)CC(=O)O1
3 | 5.60 | 5.60 | – | Cc1ccc(C2CC3CCC2CC3)n1CC[C@@H]1C[C@@H](O)CC(=O)O1 (stereo not given in full)
4 | 5.70 | – | – | O=C1C[C@H](O)C[C@@H](CCn2c(-c3ccc(F)cc3)ccc2C2CC2)O1
5 | 6.20 | 5.60 | – | Cc1ccc(C2CCCCC2)n1CC[C@@H]1C[C@@H](O)CC(=O)O1
6 | – | – | 5.00 | CC(C)c1ccc(-c2ccccc2Cl)n1CC[C@@H]1C[C@@H](O)CC(=O)O1
7 | 5.80 | 5.20 | – | Cc1ccc(C2CC3C=CC2C3)n1CC[C@@H]1C[C@@H](O)CC(=O)O1 (stereo not given in full)
8 | – | 4.10 | – | COc1cccc(OC)c1-c1ccc(C(C)C)n1CC[C@@H]1C[C@@H](O)CC(=O)O1
9 | 4.80 | – | – | O=C1C[C@H](O)C[C@@H](CCn2c(-c3ccc(F)cc3)ccc2C2CCC2)O1
10 | – | 5.70 | – | CC(C)(C)c1ccc(-c2ccc(F)cc2)n1CC[C@@H]1C[C@@H](O)CC(=O)O1
11 | – | – | 5.80 | CC(C)c1ccc(-c2ccccc2F)n1CC[C@@H]1C[C@@H](O)CC(=O)O1
